Reference: publication PMC10074403 (Chemical Science, 2023)

Legend:
[1] = test system: A2780 cells; assay: Intracellular EdU release from PE NPs; type: cell-based, human; settings: 10 μM EdU equiv., 6 h with PE NPs (1 h with EdU), azide-488
Method in brief: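 Human ovarian adenocarcinoma A2780 cells are treated with nanoparticles of mutual prodrugs built with the nucleoside analog EdU as a gemcitabine surrogate, or with free EdU; nanoparticle exposure is 6 h. EdU incorporated into DNA is detected by click reaction with azide-488. Images show green overlap with blue-stained nuclei (cyan) to indicate nuclear EdU incorporation.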

[2] = test system: A549 human lung adenocarcinoma xenografts; assay: In vivo anticancer efficacy in A549 xenografts; set-up: species or system female BALB/c nude mice; settings: PTX 20 mg kg−1 equiv., Gem 6.4 mg kg−1, i.v. on days 0, 3, 6; n = 5

| Structure (SMILES) | Distribution of green fluorescence (EdU incorporation into nuclei) [1] | A549 tumor growth (relative tumor size) [2] |
| --- | --- | --- |
| C#Cc1cn([C@H]2C[C@H](O)[C@@H](CO)O2)c(=O)[nH]c1=O [EdU, 5-ethynyl-2′-deoxyuridine] | centralized in the area of the nucleus |  |
| Nc1ccn([C@@H]2O[C@H](CO)[C@@H](O)C2(F)F)c(=O)n1 [Gem, gemcitabine] |  | failed to effectively suppress tumor growth |
